{"source": "ChEMBL document CHEMBL4190216", "about": "“Asymmetric 1,5-diarylpenta-1,4-dien-3-ones: Antiproliferative activity in prostate epithelial cell models and pharmacokinetic studies” (Eur J Med Chem, 2017)", "key": {"PC-3 [1]": {"tested_on": "PC-3", "experiment": "Induction of apoptosis in human PC3 cells assessed as early apoptotic cells at 40 uM after 16 hrs by F2N12S/CYTOX AADvanced double staining-based flow cytometric method (reference value: 2%)", "type": "functional"}, "[2]": {"experiment": "Antiproliferative activity against human LNCaP95 cells expressing androgen receptor splice variants assessed as decrease in cell viability after 5 days by trypan blue exclusion assay", "type": "functional, cell-based", "details": "LNCaP-95, 120 h"}, "PC-3 [3]": {"tested_on": "PC-3", "experiment": "Cell cycle arrest in human PC3 cells assessed as accumulation at G2 phase at 5 uM after 16 hrs by propidium iodide staining-based flow cytometric method (reference value: 25 to 28%)", "type": "functional"}, "PC-3 [4]": {"tested_on": "PC-3", "experiment": "Induction of apoptosis in human PC3 cells assessed as late apoptotic/necrotic cells at 20 uM after 16 hrs by F2N12S/CYTOX AADvanced double staining-based flow cytometric method (reference value: 3%)", "type": "functional"}, "PC-3 [5]": {"tested_on": "PC-3", "experiment": "Induction of apoptosis in human PC3 cells assessed as late apoptotic/necrotic cells at 5 uM after 16 hrs by F2N12S/CYTOX AADvanced double staining-based flow cytometric method (reference value: 3%)", "type": "functional"}, "[6]": {"experiment": "Cmax in Sprague-Dawley rat at 10 mg/kg administered via oral gavage by HPLC-MS/MS analysis", "type": "ADME, organism-based", "design": "dose 10 mg/kg, route oral", "details": "in vivo"}, "LNCaP [7]": {"tested_on": "LNCaP", "experiment": "Potency index, ratio of curcumin IC50 to test compound IC50 for human LNCAP cells", "type": "functional"}, "PC-3 [8]": {"tested_on": "PC-3", "experiment": "Induction of apoptosis in human PC3 cells assessed as viable cells at 30 uM after 16 hrs by F2N12S/CYTOX AADvanced double staining-based flow cytometric method (reference value: 95%)", "type": "functional", "details": "PC-3, 16 h, read-out: Activity"}, "[9]": {"experiment": "Drug metabolism in human liver microsomes assessed as (1Z,4E)-5-(1-sec-butyl-1H-imidazol-2-yl)-1-hydroxy-1-(2-methyl-4-(trifluoromethyl)thiazol-5-yl)penta-1,4-dien-3-one formation at 10 mM after 60 mins by UHPLC analysis", "type": "ADME, microsome", "summary_of_the_method": "(§1)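 Pooled human liver microsomes in potassium phosphate buffer (pH 7.4) with NADPH solutions A and B were preincubated for 5 min at 37 °C. Compound was then added from a 10 mM stock (3 μL into 300 μL total) and incubated 60 min at 37 °C. Reactions were quenched with an equal volume of methanol and centrifuged (10,000 × g, 4 min, 4 °C). Supernatant went to UHPLC–high-resolution MS for metabolite identification.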"}, "PC-3 [10]": {"tested_on": "PC-3", "experiment": "Antiproliferative activity against human PC3 cells assessed as decrease in cell viability after 3 days by WST assay", "type": "functional, cell-based", "details": "PC-3, 72 h", "summary_of_the_method": "(§2)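 Cells were seeded at 3,200 per well. PC-3 and LNCaP were grown in RPMI-1640 and DU-145 in EMEM, each with 10% FBS and 1% penicillin/streptomycin, at 37 °C and 5% CO2. Cells were exposed for 3 days to at least five concentrations, with DMSO as vehicle control. WST-1 reagent was then added for 3 h at 37 °C and absorbance read at 430 nm. IC50 came from linear inhibition, averaged over triplicates.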"}, "CWR22R": {"tested_on": "CWR22R", "experiment": "Antiproliferative activity against human 22Rv1 cells expressing androgen receptor splice variants assessed as decrease in cell viability after 5 days by trypan blue exclusion assay", "type": "functional, cell-based", "details": "22Rv1, 120 h"}, "PC-3 [11]": {"tested_on": "PC-3", "experiment": "Induction of apoptosis in human PC3 cells assessed as early apoptotic cells at 30 uM after 16 hrs by F2N12S/CYTOX AADvanced double staining-based flow cytometric method (reference value: 2%)", "type": "functional"}, "[12]": {"experiment": "Plasma concentration in Sprague-Dawley rat at 10 mg/kg administered via oral gavage measured at 6 hrs by HPLC-MS/MS analysis", "type": "ADME, organism-based"}, "[13]": {"experiment": "Plasma concentration in Sprague-Dawley rat at 10 mg/kg administered via oral gavage measured at 1 hr by HPLC-MS/MS analysis", "type": "ADME, organism-based"}, "PWR-1E": {"tested_on": "PWR-1E", "experiment": "Potency index, ratio of curcumin IC50 to test compound IC50 for human PWR-1E cells expressing androgen receptor and PSA", "type": "functional"}, "PC-3 [14]": {"tested_on": "PC-3", "experiment": "Induction of apoptosis in human PC3 cells assessed as early apoptotic cells at 15 uM after 16 hrs by F2N12S/CYTOX AADvanced double staining-based flow cytometric method (reference value: 2%)", "type": "functional"}, "PC-3 [15]": {"tested_on": "PC-3", "experiment": "Induction of apoptosis in human PC3 cells assessed as viable cells at 15 uM after 16 hrs by F2N12S/CYTOX AADvanced double staining-based flow cytometric method (reference value: 95%)", "type": "functional", "details": "PC-3, 16 h, read-out: Activity"}, "VCaP": {"tested_on": "VCaP", "experiment": "Antiproliferative activity against human VCaP cells expressing androgen receptor splice variants assessed as decrease in cell viability after 5 days by trypan blue exclusion assay", "type": "functional, cell-based", "details": "120 h"}, "DU-145": {"tested_on": "DU-145", "experiment": "Antiproliferative activity against human DU145 cells assessed as decrease in cell viability after 3 days by WST assay", "type": "functional, cell-based", "details": "DU-145, 72 h", "summary_of_the_method": "as §2"}, "PC-3 [16]": {"tested_on": "PC-3", "experiment": "Induction of apoptosis in human PC3 cells assessed as early apoptotic cells at 10 uM after 16 hrs by F2N12S/CYTOX AADvanced double staining-based flow cytometric method (reference value: 2%)", "type": "functional"}, "[17]": {"experiment": "Tmax in Sprague-Dawley rat at 10 mg/kg administered via oral gavage by HPLC-MS/MS analysis", "type": "ADME, organism-based", "details": "in vivo"}, "[18]": {"experiment": "Retention time of the compound", "type": "physicochemical"}, "PC-3 [19]": {"tested_on": "PC-3", "experiment": "Induction of apoptosis in human PC3 cells assessed as early apoptotic cells at 20 uM after 16 hrs by F2N12S/CYTOX AADvanced double staining-based flow cytometric method (reference value: 2%)", "type": "functional"}, "PC-3 [20]": {"tested_on": "PC-3", "experiment": "Induction of apoptosis in human PC3 cells assessed as late apoptotic/necrotic cells at 30 uM after 16 hrs by F2N12S/CYTOX AADvanced double staining-based flow cytometric method (reference value: 3%)", "type": "functional"}, "PC-3 [21]": {"tested_on": "PC-3", "experiment": "Induction of apoptosis in human PC3 cells assessed as early apoptotic cells at 5 uM after 16 hrs by F2N12S/CYTOX AADvanced double staining-based flow cytometric method (reference value: 2%)", "type": "functional"}, "LNCaP [22]": {"tested_on": "LNCaP", "experiment": "Antiproliferative activity against human LNCAP cells assessed as decrease in cell viability after 3 days by WST assay", "type": "functional, cell-based", "details": "72 h", "summary_of_the_method": "as §2"}, "PC-3 [23]": {"tested_on": "PC-3", "experiment": "Induction of apoptosis in human PC3 cells assessed as late apoptotic/necrotic cells at 10 uM after 16 hrs by F2N12S/CYTOX AADvanced double staining-based flow cytometric method (reference value: 3%)", "type": "functional"}, "PC-3 [24]": {"tested_on": "PC-3", "experiment": "Induction of apoptosis in human PC3 cells assessed as viable cells at 40 uM after 16 hrs by F2N12S/CYTOX AADvanced double staining-based flow cytometric method (reference value: 95%)", "type": "functional", "details": "PC-3, 16 h, read-out: Activity"}, "[25]": {"experiment": "Plasma concentration in Sprague-Dawley rat at 10 mg/kg administered via oral gavage measured after 1 day by HPLC-MS/MS analysis", "type": "ADME, organism-based"}, "[26]": {"experiment": "Drug metabolism in human liver microsomes assessed as (1Z,4E)-1-(1-sec-butyl-1H-imidazol-2-yl)-1-hydroxy-5-(2-methyl-4-(trifluoromethyl)thiazol-5-yl)penta-1,4-dien-3-one formation at 10 mM after 60 mins by UHPLC analysis", "type": "ADME, microsome", "summary_of_the_method": "as §1"}, "PC-3 [27]": {"tested_on": "PC-3", "experiment": "Induction of apoptosis in human PC3 cells assessed as late apoptotic/necrotic cells at 40 uM after 16 hrs by F2N12S/CYTOX AADvanced double staining-based flow cytometric method (reference value: 3%)", "type": "functional"}, "PC-3 [28]": {"tested_on": "PC-3", "experiment": "Cell cycle arrest in human PC3 cells assessed as accumulation at G0/G1 phase at 5 uM after 24 hrs by propidium iodide staining-based flow cytometric method (reference value: 59 to 62%)", "type": "functional"}}, "note": "pIC50: −log10 of the molar value.", "data": [{"smiles": "CCC(C)n1ccnc1/C=C/C(=O)/C=C/c1sc(C)nc1C(F)(F)F", "note": "(configuration not stated)", "values": [{"measurement": "Activity", "setting": "PC-3 [1]", "value": 25, "unit": "%"}, {"measurement": "pIC50", "setting": "[2]", "value": 6.43}, {"measurement": "Activity", "setting": "PC-3 [3]", "value": 18, "unit": "%"}, {"measurement": "Activity", "setting": "PC-3 [4]", "value": 23, "unit": "%"}, {"measurement": "Activity", "setting": "PC-3 [5]", "value": 39, "unit": "%"}, {"measurement": "Cmax", "setting": "[6]", "value": 5.27, "unit": "µM"}, {"measurement": "Ratio IC50", "setting": "LNCaP [7]", "value": 62}, {"measurement": "viability at 30 µM", "setting": "PC-3 [8]", "value": 34, "unit": "%"}, {"measurement": "Drug metabolism", "setting": "[9]", "value": "Metabolite_Detected"}, {"measurement": "pIC50", "setting": "PC-3 [10]", "value": 6.64}, {"measurement": "pIC50", "setting": "CWR22R", "value": 6.07}, {"measurement": "Activity", "setting": "PC-3 [11]", "value": 20, "unit": "%"}, {"measurement": "concentration at 6 h", "setting": "[12]", "value": 1940, "unit": "ng/mL"}, {"measurement": "concentration at 1 h", "setting": "[13]", "value": 361, "unit": "ng/mL"}, {"measurement": "Ratio IC50", "setting": "PWR-1E", "value": 81}, {"measurement": "Activity", "setting": "PC-3 [14]", "value": 13, "unit": "%"}, {"measurement": "viability at 15 µM", "setting": "PC-3 [15]", "value": 54, "unit": "%"}, {"measurement": "pIC50", "setting": "VCaP", "value": 6.46}, {"measurement": "pIC50", "setting": "DU-145", "value": 6.46}, {"measurement": "Activity", "setting": "PC-3 [16]", "value": 14, "unit": "%"}, {"measurement": "Tmax", "setting": "[17]", "value": 6, "unit": "h"}, {"measurement": "Retention_time", "setting": "[18]", "value": 4.35, "unit": "min"}, {"measurement": "Activity", "setting": "PC-3 [19]", "value": 26, "unit": "%"}, {"measurement": "Activity", "setting": "PC-3 [20]", "value": 46, "unit": "%"}, {"measurement": "Activity", "setting": "PC-3 [21]", "value": 11, "unit": "%"}, {"measurement": "pIC50", "setting": "LNCaP [22]", "value": 6.66}, {"measurement": "Activity", "setting": "PC-3 [23]", "value": 37, "unit": "%"}, {"measurement": "viability at 40 µM", "setting": "PC-3 [24]", "value": 22, "unit": "%"}, {"measurement": "concentration at 24 h", "setting": "[25]", "value": 230, "unit": "ng/mL"}, {"measurement": "Drug metabolism", "setting": "[26]", "value": "Metabolite_Detected"}, {"measurement": "Activity", "setting": "PC-3 [27]", "value": 53, "unit": "%"}, {"measurement": "Activity", "setting": "PC-3 [28]", "value": 66, "unit": "%"}]}]}
